Screening results deposited in PubChem BioAssay by several laboratories.
BaF3 tox: parental Ba/F3 viability inhibition as JAK2V617F counter-screen | 1.1% of 220,000 active | inhibition, % at 5.6 µM | CellTiter-Glo ATP luminescence;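 active means inhibition above a per-campaign cutoff, the mean inhibition of all tested compounds plus 3 SD, cut at about 27% in these data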;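 further: 0% = DMSO wells and 100% = JAK Inhibitor I control wells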
Ba/F3 V617F tox: lowers viability of Ba/F3 cells expressing EpoR and JAK2V617F; ATP luminescence; inhibition, % at 5.6 µM; 1.1% of 220,000 active; AID 1446;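 active means inhibition above the campaign mean plus 3 SD over all tested compounds, cut at about 24% in these data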;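 further: cytokine-independent growth of Ba/F3 cells driven by EpoR plus mutant JAK2; 0% = DMSO-treated cells and 100% = JAK inhibitor I control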
KLF5 inh: suppresses KLF5 promoter-driven expression. DLD-1 KLF5 promoter-luciferase reporter, luminescence. inhibition, % at 5 µM. 0.23% of 290,000 active. AID 1700;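 active means inhibition above a per-plate limit of that plate's mean compound inhibition plus 3 SD, cut at about 60% in these data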;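 further: 0% = DMSO wells and 100% = LY294002 at 200 µM; higher means less KLF5 promoter-driven luciferase light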
bCat nuc transl: beta-catenin nuclear translocation modulation; HeLa beta-catenin nuclear translocation, immunofluorescence imaging; nuclear translocation activity, % at 5 µM; 0.3% of 190,000 active;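 active means nuclear translocation activity above 50% at 5 µM, with a well cell count of 50 or more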;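 further: per-cell ratio of nuclear to cytoplasmic median beta-catenin stain intensity; plate controls were DMSO negative control for no effect and GSK-3 inhibitor IX positive control for full effect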
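System: HeLa cells, endogenous beta-catenin; compound dosing: 5 µM primary single dose, 0.1% DMSO, 0.02–20 µM confirmation series; incubation: 24 h compound exposure at 37°C, 5% CO2; signal: beta-catenin immunofluorescence imaging with DAPI; evaluation: % activation, nuclear-to-cytoplasmic median beta-catenin signal ratio per cell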
IEC-6 cytotox: IEC-6 cytotoxicity, counter-screen for KLF5 inhibitors; luminescence viability; inhibition, % at 5 µM; 0.78% of 290,000 active; AID 1825;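 further: 0% = plate median of test compound wells and 100% = cytotoxic reference compound wells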
MT stabilize HCS: stabilizes microtubules in HeLa cells. HeLa tubulin immunostaining HCS, 24 h; share of cells brighter than vehicle mean+2SD. % tubulin-high responders, % at 10 µM. 0.83% of 200,000 active;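 active means plate Z-score above 3 for both tubulin-high and condensed-nucleus cell shares, with cell loss under 80%, at 10 µM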;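 further: anti alpha tubulin signal scored within the nucleus-defined area of each cell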
IEC-6 cytotox cf: confirmation of cytotoxic compounds in rat IEC-6 intestinal epithelial cells. shares compounds with IEC-6 cytotox. IEC-6 rat intestinal epithelial viability, luminescence. inhibition, % at 5 µM. 63% of 1,900 active. AID 1907;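 further: 0% = vehicle and 100% = reference cytotoxic drug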
* marks the source's active call; other numbers are inactive results; / = no result shown. Hits are enriched below; roughly 2.1% of the tested compounds scored in any of these assays. Unless noted, no stated cut-off is given here; in the data, active means inhibition above about 22%; inactive means the rest.

SMILES	BaF3 tox	Ba/F3 V617F tox	KLF5 inh	bCat nuc transl	IEC-6 cytotox	MT stabilize HCS	IEC-6 cytotox cf
Nc1sc(-c2ccccc2)cc1-c1n[nH]c(=S)n1C1CCCCC1	57*	89*	40	1	54*	/	48*
CCCc1ccc(-c2cc(C(=O)N3CCN(c4ccccn4)CC3)c3ccccc3n2)cc1	/	/	-39	/	11	/	/
O=C(O)c1cccc(NC(=O)c2ccc3c(c2)C(=O)N(c2cccc([N+](=O)[O-])c2)C3=O)c1	/	/	-28	/	-4	/	/
Cc1ccccc1C(=O)N1CCN(c2ccc(NC(=O)c3ccc([N+](=O)[O-])o3)cc2)CC1	/	/	49	/	98*	/	35*
Cc1ccc(NC(=O)NCc2ccccn2)c(C)c1	/	/	-26	/	-6	/	/
COc1ccc(OCC(=O)Nc2ccccc2N2CCCCC2)cc1	/	/	56	/	70*	/	42*
Cc1ccc(C(=O)Nc2ccccc2SCC2CSc3nc4ccccc4c(=O)n32)cc1 (configuration not stated)	6	4	41	/	70*	2	45*
O=C(c1c[nH]c2ccccc12)C(O)C(c1ccccc1)N1CCOCC1 (configuration not stated)	4	-4	-11	/	-3	3	/
CCOc1ccc(N(CC(=O)NC2CCCCC2)S(=O)(=O)c2ccccc2)cc1	/	/	-4	/	3	/	/
O=C1C2C3C=CC(CC3)C2C(=O)N1c1cccc(Br)c1 (configuration not stated)	/	/	-8	/	-3	/	/
COc1ccc(C(C(=O)NCc2ccccc2)N(C(=O)c2snc(C(N)=O)c2N)C2CCCC2)cc1O (configuration not stated)	/	/	-28	/	-1	/	/
COc1cccc(CNc2ncc(C(=O)Nc3cc(OC)c(OC)c(OC)c3)c(C)n2)c1	/	/	22	/	30*	/	12
Cc1cccc2cc(C#N)c(SCC(=O)N3CC(=O)Nc4ccccc43)nc12	89*	85*	19	28	93*	16	74*
CC(=O)/C(C#N)=C1\NC(=O)C(Cc2ccccc2Cl)S1 (configuration not stated)	5	4	21	-2	78*	4	60*
CC1CCCCN1C(=O)CSc1nc2c(c(=O)n(C)c(=O)n2C)n1C (configuration not stated)	/	/	-35	/	1	/	/
Nc1nc(CCl)nc(Nc2cccc3ccccc23)n1	28*	100*	-5	1	91*	/	8
O=C(C(Cl)Cl)N1c2ccccc2OCC1c1ccccc1 (configuration not stated)	9	6	5	-6	37*	4	15
O=C(CSc1cccc[n+]1[O-])CSc1cccc[n+]1[O-]	7	6	-15	-1	55*	2	12
Cc1cc(NC(=O)COC(=O)C2CC(=O)N(c3cccc(Cl)c3)C2)no1 (configuration not stated)	/	/	-3	/	-1	/	/
Cc1nc2cc(NC(=O)c3ccc(Cl)cc3)ccc2n1C	/	/	-82	/	-2	/	/
CCOC(=O)c1[nH]c(C)c(C(=O)Nc2ccccc2F)c1C	62*	68*	5	0	47*	34*	46*
Cc1cc(NC(=O)CSc2nc3c(C)cccc3cc2C#N)no1	/	/	7	/	23*	/	18
Cc1c(C)c2ccc(OCC(=O)N(C)C)c(C)c2oc1=O	5	-2	-27	/	-5	2	/
O=C(Nc1cccc(Cl)c1N1CCOCC1)c1cccs1	/	/	-17	/	-4	/	/
Cc1nc2ccc(NC(=O)c3cncc(Br)c3)cc2s1	60*	80*	39	-2	88*	/	-4
SMILES	BaF3 tox	Ba/F3 V617F tox	KLF5 inh	bCat nuc transl	IEC-6 cytotox	MT stabilize HCS	IEC-6 cytotox cf
Fc1ccccc1C1c2[nH]c3ccccc3c2CCN1Cc1ccoc1 (configuration not stated)	2	-3	-14	0	-10	3	/
C/C(=N\NC(=S)NCc1ccccc1)c1ccccc1	4	-3	-40	-1	10	3	/
COc1ccccc1C(=O)Nc1nc2cc3c(cc2s1)OCCO3	0	-1	34	-4	34*	4	22*
Cn1nnnc1SCc1csc(C2C(C#N)=C(N)OC3=C2C(=O)CCC3)c1 (configuration not stated)	9	-1	-18	-1	-5	2	/
CCc1nnc(NC(=O)c2ccc3nc(CC)c(CC)nc3c2)s1	4	0	-16	-3	-1	3	/
CCOC(=O)CCC(=O)NNC(=O)COc1ccc(C(C)C)cc1Br	7	1	-41	-3	-2	3	/
CN(C)C(=S)Nc1nc2ccccc2s1	4	3	-182	0	30*	3	-5
Cc1nc2cc(NC(=O)c3ccc([N+](=O)[O-])s3)ccc2s1	/	/	29	/	30*	/	19
Cc1cccn2c(=O)c3cc(C(=O)NCCc4ccccc4)c(=N)n(Cc4ccco4)c3nc12	/	/	25	/	63*	/	-2
COC(=O)COc1ccc(C2NC(=O)NC(c3ccccc3)=C2C(C)=O)cc1Br (configuration not stated)	/	/	2	/	17	/	/
Cc1cccc(C(=O)Nc2ccccc2SCC2CSc3nc4ccccc4c(=O)n32)c1 (configuration not stated)	1	-2	-26	-1	66*	1	44*
COc1ccc(CCNC(=O)c2cc3c(=O)n4cccc(C)c4nc3n(Cc3ccco3)c2=N)cc1OC	/	/	-3	/	36*	/	1
NNC(=O)c1[nH]c(-c2ccccc2)cc1-c1ccccc1	/	/	-40	/	28*	/	-3
CCCN(CC(=O)Nc1ccc(F)c(F)c1F)CC(=O)Nc1c(Cl)cccc1Cl	5	0	-3	0	59*	2	38*
Cc1cc(C(=O)OCC(=O)NCc2ccco2)c(C)n1-c1ccc(F)cc1	4	-1	-4	82*	45*	17*	57*
O=C(c1ccccc1)c1nn(-c2ccccc2)c(=O)cc1C(F)(F)F	8	8	-5	0	3	2	/
Cc1onc(-c2ccccc2Cl)c1C(=O)OCc1cnc(Cl)s1	1	-1	-2	-3	7	6	/
COc1cc([C@@H]2c3cc4c(cc3[C@@H](NC3CCN(Cc5ccccc5)CC3)[C@H]3COC(=O)[C@H]23)OCO4)cc(OC)c1O	/	/	/	2	/	/	/
COc1cccc(CN(C)C(=O)COc2ccc(C(=O)c3ccc(Cl)cc3)cc2)c1OC	/	/	-12	/	3	/	/
O=C(CSc1nnc(-c2ccccn2)n1Cc1ccccc1)N1CCCC1	6	-1	-30	-1	-4	3	/
C=CCn1c(SCC(=O)c2cccs2)nc2sc(CC)cc2c1=O	0	-3	-13	-2	30*	1	36*
Cc1cc(NCc2ccccn2)n2ncc(-c3ccccc3)c2n1	6	0	-41	-3	84*	/	31*
CCc1nnc(NC(=O)c2ccc(OC)cc2)s1	7	-1	-34	-2	36*	4	2
Cc1ccc2c(CN(C)Cc3cccc(F)c3)cc(=O)oc2c1	/	/	-103	/	14	/	/
Cc1ccc(NC(=O)CCNC(=O)Cn2cnc3ccccc3c2=O)cc1F	/	/	-1	/	-4	/	/
